Experimental data from ChEMBL document CHEMBL2407075, “Sulphonamido-quinoxalines: search for anticancer agent” (Eur J Med Chem, 2013).

How the values were obtained:
Type in all cases: functional
HT-29 = test: Growth inhibition of human HT-29 cells after 48 hrs by sulforhodamine B assay; conditions: HT-29, 48 h
Outline: (§1)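 Adherent cells in RPMI 1640 with 5% FBS and 2 mM L-glutamine were plated at 5000–40,000 cells/well and grown 24 h. Five concentrations (0.01–100 µM, DMSO stock) were added for 48 h at 37 °C. Cells were fixed with cold TCA (10% final) and stained with SRB, read at 515 nm. GI50 came from log concentration–growth curves against time-zero and control plates.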

SF-295 = test: Growth inhibition of human SF295 cells after 48 hrs by sulforhodamine B assay; conditions: SF-295, 48 h; outline: as §1
SK-MEL-5 = test: Growth inhibition of human SK-MEL-5 cells after 48 hrs by sulforhodamine B assay; conditions: SK-MEL-5, 48 h
MDA-MB-231 = test: Growth inhibition of human MDA-MB-231 cells after 48 hrs by sulforhodamine B assay; conditions: MDA-MB-231, 48 h
OVCAR-8 = test: Growth inhibition of human OVCAR8 cells assessed as cell growth at 10^-5 M after 48 hrs by sulforhodamine B assay; conditions: OVCAR-8, 48 h, read-out: Activity
CCRF-CEM [1] = test: Growth inhibition of human CCRF-CEM cells assessed as cell growth at 10^-8 M after 48 hrs by sulforhodamine B assay; conditions: read-out: Activity
SK-MEL-2 [2] = test: Growth inhibition of human SK-MEL-2 cells assessed as cell growth at 10^-6 M after 48 hrs by sulforhodamine B assay; conditions: SK-MEL-2, 48 h, read-out: Activity
HCT-15 = test: Growth inhibition of human HCT15 cells assessed as cell growth at 10^-6 M after 48 hrs by sulforhodamine B assay; conditions: HCT-15, 48 h, read-out: Activity
CCRF-CEM [3] = test: Growth inhibition of human CCRF-CEM cells assessed as cell growth at 10^-5 M after 48 hrs by sulforhodamine B assay; conditions: read-out: Activity
CCRF-CEM [4] = test: Growth inhibition of human CCRF-CEM cells assessed as cell growth at 10^-6 M after 48 hrs by sulforhodamine B assay; conditions: read-out: Activity
CCRF-CEM [5] = test: Growth inhibition of human CCRF-CEM cells assessed as cell growth at 10^-7 M after 48 hrs by sulforhodamine B assay; conditions: read-out: Activity
LOX IMVI = test: Growth inhibition of human LOXIMVI cells after 48 hrs by sulforhodamine B assay; outline: as §1
CCRF-CEM [6] = test: Growth inhibition of human CCRF-CEM cells assessed as cell growth at 10^-4 M after 48 hrs by sulforhodamine B assay; conditions: read-out: Activity
CCRF-CEM [7] = test: Growth inhibition of human CCRF-CEM cells after 48 hrs by sulforhodamine B assay; conditions: read-out: LC50 (the source's name)
Outline: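 Leukemia suspension cells in RPMI 1640 with 5% FBS and 2 mM L-glutamine were plated at 5000–40,000 cells/well and grown 24 h. Five concentrations (0.01–100 µM) were given for 48 h at 37 °C. Settled cells were fixed with 80% TCA (16% final) and SRB-stained, read at 515 nm. GI50 came from dose–response curves against time-zero and control plates.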

SK-MEL-28 = test: Growth inhibition of human SK-MEL-28 cells assessed as cell growth at 10^-7 M after 48 hrs by sulforhodamine B assay; conditions: SK-MEL-28, 48 h, read-out: Activity
SK-MEL-2 [8] = test: Growth inhibition of human SK-MEL-2 cells assessed as cell growth at 10^-7 M after 48 hrs by sulforhodamine B assay; conditions: SK-MEL-2, 48 h, read-out: Activity
[9] = read-out: LC50 (the source's name)

Structure (SMILES)	GI50 (HT-29) [nM]	CC50 (HT-29; [9]) [nM]	GI50 (SF-295) [nM]	CC50 (SF-295; [9]) [nM]	GI50 (SK-MEL-5) [nM]	GI50 (MDA-MB-231) [nM]	growth at 10 µM (OVCAR-8) [%]	growth at 0.01 µM (CCRF-CEM [1]) [%]	growth at 1 µM (SK-MEL-2 [2]) [%]	growth at 1 µM (HCT-15) [%]	growth at 10 µM (CCRF-CEM [3]) [%]	growth at 1 µM (CCRF-CEM [4]) [%]	growth at 0.1 µM (CCRF-CEM [5]) [%]	TGI (LOX IMVI) [nM]	CC50 (LOX IMVI; [9]) [nM]	growth at 100 µM (CCRF-CEM [6]) [%]	CC50 (CCRF-CEM [7]) [nM]	growth at 0.1 µM (SK-MEL-28) [%]	growth at 0.1 µM (SK-MEL-2 [8]) [%]
O=S(=O)(Nc1ccccn1)c1ccc2nc(-c3ccccc3)c(-c3ccccc3)nc2c1	1780	> 100000	1870	100000	1460	1820													
O=S(=O)(Nc1ccc(Cl)cc1)c1ccc2nc(-c3ccccc3)c(-c3ccccc3)nc2c1							6	88	99	87	-40	79	91	> 100000	> 100000	64	> 100000	96	99
